Assay outcomes from PubChem BioAssay.
The list is not random: actives were taken first. Their share in the collection is about 3%.
KLK7 zymogen act = proKLK7 zymogen activators, primary screen, biochemical, fluorescence intensity | AID 652039, 2013 | hit rate 0.9% among 370,000 | purified proKLK7, EDANS-DABCYL substrate fluorescence; 100% is mature enzyme control, 0% vehicle | Kallikrein-7 (Homo sapiens), P49862 | activation, % at 7 µM;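 active = activation above the mean of all tested compounds plus 3 SD, computed per campaign excluding outliers beyond control limits, cut at about 13% in these data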
NRP1-CendR mod = modulators of CendR peptide binding to NRP-1, primary screen, biochemical, fluorescence polarization, uHTS; AID 602438, 2012; FAM-RPARPAR peptide binding to NRP-1; Neuropilin-1 (Homo sapiens), O14786; hit rate 0.85% among 360,000; inhibition, % at 25 µM;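 active = inhibition or corrected inhibition above about 18%, plus a signal ratio from 0.5 to 1.5, limit read from the data, passing the limit was not always enough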
PLC-gamma1 inh = PLC-gamma1 enzyme inhibitors, primary screen, biochemical, fluorescence, purified enzyme | hit rate 0.84% among 370,000 | fluorogenic substrate | 1-phosphatidylinositol 4,5-bisphosphate phosphodiesterase gamma-1 (Homo sapiens), P19174 | AID 720700, 2013 | inhibition, % at 12.2 µM
Target sequence (P19174 whole entry, looked up): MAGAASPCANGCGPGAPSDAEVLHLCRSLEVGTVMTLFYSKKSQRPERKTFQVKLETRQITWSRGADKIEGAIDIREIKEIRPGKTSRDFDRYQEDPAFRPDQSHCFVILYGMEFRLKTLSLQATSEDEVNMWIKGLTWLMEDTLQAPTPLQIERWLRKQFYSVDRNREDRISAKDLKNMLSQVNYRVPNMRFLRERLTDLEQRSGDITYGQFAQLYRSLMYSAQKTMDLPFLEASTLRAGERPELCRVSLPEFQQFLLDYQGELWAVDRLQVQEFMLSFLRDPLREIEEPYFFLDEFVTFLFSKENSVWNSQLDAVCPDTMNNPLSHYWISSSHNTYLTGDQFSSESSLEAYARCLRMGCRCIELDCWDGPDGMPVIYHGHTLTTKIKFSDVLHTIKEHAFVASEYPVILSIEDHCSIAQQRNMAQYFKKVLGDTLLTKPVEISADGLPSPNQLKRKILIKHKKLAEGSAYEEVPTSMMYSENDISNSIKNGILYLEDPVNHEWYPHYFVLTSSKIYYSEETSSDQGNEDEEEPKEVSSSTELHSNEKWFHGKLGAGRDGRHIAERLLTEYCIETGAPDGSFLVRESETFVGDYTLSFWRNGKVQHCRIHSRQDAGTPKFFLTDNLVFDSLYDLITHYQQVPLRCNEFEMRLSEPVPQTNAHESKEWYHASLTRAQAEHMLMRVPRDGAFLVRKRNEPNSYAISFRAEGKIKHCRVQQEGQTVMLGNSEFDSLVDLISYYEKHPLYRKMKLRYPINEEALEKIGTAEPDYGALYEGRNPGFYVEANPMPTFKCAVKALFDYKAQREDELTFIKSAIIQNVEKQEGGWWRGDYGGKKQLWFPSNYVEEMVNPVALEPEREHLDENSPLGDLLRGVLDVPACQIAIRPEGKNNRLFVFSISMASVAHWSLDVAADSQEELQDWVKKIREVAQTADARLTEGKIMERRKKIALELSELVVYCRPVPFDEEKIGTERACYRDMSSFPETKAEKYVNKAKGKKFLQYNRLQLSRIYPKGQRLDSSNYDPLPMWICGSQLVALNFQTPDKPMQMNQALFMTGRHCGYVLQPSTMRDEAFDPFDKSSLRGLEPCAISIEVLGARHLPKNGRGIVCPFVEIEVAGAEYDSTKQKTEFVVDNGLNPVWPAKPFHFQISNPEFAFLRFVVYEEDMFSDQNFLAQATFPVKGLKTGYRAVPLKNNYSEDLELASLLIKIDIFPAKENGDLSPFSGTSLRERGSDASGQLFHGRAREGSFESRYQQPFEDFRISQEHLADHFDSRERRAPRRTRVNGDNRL
DDE Tn7 FP inh = inhibitors of Tn7 peptide binding to fibrin DD(E), primary screen, biochemical, fluorescence polarization, human fibrin, Tn7 probe; Fibrinogen beta chain (Homo sapiens), P02675; FP displacement of FITC-Tn7 peptide from fibrin DD(E); 0% = median of compound wells per plate; inhibition, % at 8.3 µM; hit rate 0.13% among 370,000;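 active = inhibition above the mean of compounds falling within the control limits plus 3 SD of them, cut at about 14% in these data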;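 also: 0% = plate median of compound wells and 100% = 10 µM Aha-Tn7 peptide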
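Assay system: Human fibrin DD(E) protein | Medium: Tris buffer with calcium and detergent, pH 7.8 | Reagent: 0.1 µM fluorescent Tn7 | Compound dosing: Single point at 8.3 µM | Times: 10 min preincubation, 3 h with tracer, room temperature | Detection: Fluorescence polarization of the labelled Tn7 tracer | Controls: Aha-Tn7 high control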
PLCb3 inh = human PLC-beta3 inhibitors, primary screen, biochemical, fluorescence; hit rate 0.18% among 370,000; Purified PLC-beta3, fluorogenic substrate; 1-phosphatidylinositol 4,5-bisphosphate phosphodiesterase beta-3 (Homo sapiens), Q01970; inhibition, % at 12.2 µM; AID 720704, 2013; in the data active = inhibition above about 11%;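 also: 0% = median of compound wells on plate and 100% = full blocker control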
Tn6 DDE FP = inhibitors of Tn6 peptide binding to fibrin DD(E), primary screen, biochemical, fluorescence polarization, human fibrin, Tn6 probe; AID 720509, 2013; hit rate 0.21% among 370,000; inhibition, % at 8.3 µM; Fibrin DD(E) TRITC-Tn6 fluorescence polarization displacement;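 active = inhibition above a per-campaign cutoff: mean of compounds within control limits plus 3 SD, cut at about 15% in these data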;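 also: 0% = median of all compound wells on the plate and 100% = blocking peptide control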
PLCgamma1 ctr = PLC-gamma1 enzyme inhibitors, counter-screen for PLC-beta3 inhibitor project, biochemical, fluorescence | shares compounds with PLC-gamma1 inh | purified PLC-gamma1, fluorogenic substrate | inhibition, % at 12.3 µM | hit rate 3.1% among 3,300
PLCb3 confirm = PLC-beta3 inhibitor confirmation, biochemical, fluorescence, purified enzyme; shares compounds with PLC-gamma1 inh; fluorogenic substrate fluorescence; hit rate 1% among 3,300; AID 743261, 2014; inhibition, % at 12.3 µM; in the data active = inhibition above about 11%
Starred values were filed as active, the others as inactive; i = inactive; nt = no result shown; ! = not active in a repeat. Rule as the data show it, unless noted: active = inhibition above about 9.5%; inactive = the rest.

SMILES | KLK7 zymogen act | NRP1-CendR mod | PLC-gamma1 inh | DDE Tn7 FP inh | PLCb3 inh | Tn6 DDE FP | PLCgamma1 ctr | PLCb3 confirm
CC1CN(c2ccc(Cl)cc2)c2nc3c(c(=O)[nH]c(=O)n3C)n2C1 (configuration not stated) | 0 | 8 | 10* | 0 | -5 | -4 | -2 | 0
CCc1nnc(NC(=O)CCC(=O)N2CCN(CCOc3ccc(C)cc3)CC2)s1 | 0 | -4 | 6 | 0 | 14* | 3 | -6 | -4
N#Cc1ccc(/C=C2\CC3(OC(=O)C4CCCCC4)CCCN2C3)cc1 (configuration not stated) | 0 | nt | -4 | -3 | -6 | 0 | nt | nt
CCOc1ccccc1/C=C/c1cc(C(=O)O)c2ccccc2n1 | 12 | -4 | -368 | -9 | i | 0 | nt | nt
COc1ccc(NC(=O)NC2CCN(S(=O)(=O)c3ccc(F)cc3)CC2)cc1OC | 1 | nt | 0 | -3 | 2 | -10 | nt | nt
CC(=O)Nc1ccc(NC(=O)CCCSc2nc3ccccc3[nH]2)cc1 | 0 | -12 | 13* | 6 | 2 | 4 | 5 | 5
Nn1c(SCC(=O)NC2CCCCC2)nnc1-c1cc(-c2ccc(F)cc2)n[nH]1 | 0 | nt | -2 | 5 | 1 | 5 | nt | nt
O=S1(=O)c2c(NCc3ccco3)cccc2Oc2ccccc2CN1Cc1cn(Cc2ccc(F)cc2)nn1 | -2 | nt | -39 | 2 | -50 | 3 | nt | nt
O=C1NC[C@H](Cc2ccc(O)cc2)N(C[C@@H]2CCCN2C[C@H](Cc2ccc(O)cc2)N2C[C@H](Cc3ccccc3)N(CCc3ccccc3)C(=O)C2=O)C1=O | 0 | -7 | 5 | 1 | 12* | 3 | 0 | -1
COc1ccc(N(CC(=O)Nc2cc(Cl)ccc2C)S(=O)(=O)c2c(C)n[nH]c2C)cc1 | -1 | 5 | 13* | 3 | -3 | -7 | 3 | 4
O[C@H](COc1cccc(C(F)(F)F)c1)CN1CCC(C(O)(c2ccccc2)c2ccccc2)CC1 | 1 | nt | 4 | -3 | 5 | 3 | nt | nt
Cc1ccc2[nH]c(O)c(N=NC(=O)CCc3ccccc3)c2c1Br | 1 | 1 | 9.9* | -1 | 5 | -7 | -7 | -2
O=C(CCC(=O)N1CCN(C2c3ccccc3-c3ccccc32)CC1)Nc1nnc(C(F)(F)F)s1 | 0 | nt | 3 | 6 | 3 | 3 | nt | nt
O=C(Nc1cccc([N+](=O)[O-])c1)NC1CCCCN(Cc2cccc(Cl)c2)C1=O (configuration not stated) | 0 | nt | -1 | -3 | -3 | -4 | nt | nt
O=C(NCCCc1ccccc1)OC1CC2CC1[C@H]1CCCCN1[C@H]2Cc1ccccc1 (some centres not stated) | 0 | nt | 0 | 2 | -1 | -4 | nt | nt
COc1ccc(CCNC(=O)c2c(O)c3c([nH]c2=O)CCCC3)cc1 | 0 | -3 | 11* | -4 | 9 | -10 | -4 | -4
C=CCN1C(=O)[C@@H](CC(=O)N2CCOCC2)[C@]2(C(=O)OCC)CCCCC/C=C/12 | 0 | nt | 1 | -1 | -1 | -3 | nt | nt
C/C(=N\N=C(/N)SC1CC(=O)N(c2ccc(Cl)cc2)C1=O)c1cccs1 (configuration not stated) | 0 | 6 | 9.9* | -7 | 3 | 0 | 5 | 6
COC(=O)CSc1nc2nc(-c3cccs3)cc(C(F)(F)F)c2c(=O)[nH]1 | 1 | 0 | -16 | 4 | -34 | 8 | nt | nt
Cc1ccc(-n2c(SCC(=O)N3CCOCC3)nc(O)c(Cc3ccccc3)c2=O)cc1 | 0 | 3 | 0 | 2 | -5 | -5 | nt | nt
Cc1ccc(C(=O)OCC(=O)Nc2ccccc2C(F)(F)F)cc1S(=O)(=O)N1CCCCC1 | 1 | 4 | 9.8* | 2 | -4 | -8 | 3 | 5
COC(=O)NCc1ccc(CNC(=O)OC)cc1 | 0 | 20 | 3 | -5 | 6 | 1 | nt | nt
CSc1cc(-c2ccccc2)n(C)c(=O)c1C#N | 0 | 9 | -1 | 3 | -1 | -3 | nt | nt
Cn1c(SCC(=O)c2c(N)n(C)c(=O)n(C)c2=O)nnc1-c1ccccc1 | 0 | 4 | 15* | -3 | 3 | -1 | -6 | -1
Cc1cccc(N2CCN(S(=O)(=O)c3cc4c(cc3Cl)NC(=O)CO4)CC2)c1C | -1 | -35 | 10* | -1 | 1 | -8 | 2 | -3
SMILES | KLK7 zymogen act | NRP1-CendR mod | PLC-gamma1 inh | DDE Tn7 FP inh | PLCb3 inh | Tn6 DDE FP | PLCgamma1 ctr | PLCb3 confirm
N#Cc1c(CSCC(=O)O)cc(=O)n2c1[nH]c1ccccc12 | 1 | -29 | -43 | -2 | -64 | 3 | nt | nt
O=C(Nc1nc(-c2ccc(F)cc2)cs1)C1CCCO1 (configuration not stated) | 0 | 3 | 12* | -6 | 3 | -2 | -3 | -2
Cn1c(=O)c2c(nc(N3CCN(c4ccccn4)CC3)n2Cc2ccc(Cl)cc2Cl)n(C)c1=O | 0 | -7 | 11* | -12 | 7 | 0 | 4 | 1
Cc1ccc(C)c(OCc2nc(-c3cccnc3)no2)c1 | 0 | 6 | 9.8* | -5 | 0 | -1 | -6 | -9
O=C(OCC(=O)C12CC3CC(CC(C3)C1)C2)c1ccc(O)cc1O | 0 | -4 | 10* | 5 | 3 | 7 | 2 | 3
CCOc1ccc(C(=O)NC(=S)Nc2ccccc2N2CCOCC2)cc1Br | 0 | 1 | 9.9* | 4 | 1 | -9 | 2 | 3
C=CCN1[C@H](CO)[C@H](c2ccccc2)[C@@H]1C#N | 0 | nt | -1 | -2 | 1 | 0 | nt | nt
Cc1cccc(C(=O)Nc2nc3ncccn3c2-c2ccc(F)cc2)c1 | 3 | nt | -127 | -3 | -154 | -10 | nt | nt
CC(C)C[C@H](NC(=O)c1nc[nH]c1C(=O)NCC(=O)OC(C)(C)C)C(=O)OCc1ccccc1 | 1 | -14 | 9.9* | -2 | -4 | -6 | 1 | -5
CCOC(=O)c1cccc(-c2cc(C(=O)OC)c3n(c2=O)CCC3)c1 | 1 | nt | -10 | 3 | -12 | 1 | nt | nt
O=[N+]([O-])c1ccc(NCCCN2CCC(C(O)(c3ccccc3)c3ccccc3)CC2)cc1 | 0 | nt | 13* | -6 | 10 | -1 | 9 | 7
